RGS4 pot = RGS4 potentiation or activation | 310,000 tested, 0.92% active | AID 463111 | HEK293 M3R/inducible RGS4, carbachol calcium flux Fluo4; stronger effect = lower value | B-score at 10 µM;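 active = B-score of the integrated calcium signal more than 4 SD below the library mean, with starting fluorescence not abnormally high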;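 also: negative B-score means reduced calcium response which marks RGS4 activation or potentiation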
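Detection: kinetic calcium fluorescence imaging with Fluo4-AM dye, 2 µM / Material: HEK293 cells with stable M3R and inducible RGS4 / Schedule: recording 10 s baseline at 1 Hz, 100 s post-agonist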
MrgX1 antagonist = antagonists of human MrgX1 receptor. B-score at 10 µM. AID 588676. Q96LB2. MRGX1-HEK293 calcium flux, Fluo-4, BAM8-22 antagonism; stronger effect = lower value. 310,000 tested, 1.3% active;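 active = calcium-response B-score plate-corrected more than 3 library SD below zero, starting fluorescence within 5 deviations, no agonist response on first addition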;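 also: peak minus trough fluorescence over baseline after final BAM8-22 challenge near maximal dose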
Target sequence (Q96LB2 whole entry, looked up): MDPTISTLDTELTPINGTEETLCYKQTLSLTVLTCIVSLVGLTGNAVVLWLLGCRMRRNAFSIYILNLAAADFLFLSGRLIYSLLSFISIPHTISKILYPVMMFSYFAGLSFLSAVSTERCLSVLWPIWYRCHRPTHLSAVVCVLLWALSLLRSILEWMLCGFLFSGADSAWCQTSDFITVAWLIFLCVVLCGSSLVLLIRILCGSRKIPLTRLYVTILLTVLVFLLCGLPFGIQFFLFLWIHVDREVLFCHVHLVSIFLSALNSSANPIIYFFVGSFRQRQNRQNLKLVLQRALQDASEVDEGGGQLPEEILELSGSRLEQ
MrgX1 ag = human MrgX1 receptor agonism, primary screen; 310,000 tested, 0.44% active; AID 588627; Q96LB2; B-score at 10 µM; MrgX1-HEK293 cells, Fluo-4 calcium fluorescence, agonist mode; stronger effect = higher value;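 active = calcium response B-score plate-corrected fluorescence ratio at least 3 library SD, with starting fluorescence B-score inside 5 SD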
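Material – MrgX1-expressing HEK293 cells · Input – 15,000 cells seeded per well · Dosing – compound as first of three additions · Times – overnight seeding, then 1 h dark dye loading · Measured by – kinetic Fluo-4 NW fluorescence of intracellular calcium · Read-out – B-scored fluorescence response ratio · Benchmarks – positive and negative control wells on each plate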
MrgX1 allo act = human MrgX1 positive allosteric modulation, primary screen; MrgX1-HEK293, Fluo-4 calcium flux, FDSS; stronger effect = higher value; Q96LB2; 310,000 tested, 0.63% active; B-score at 10 µM;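 active = plate-corrected calcium response at least 3 library SD above typical, normal starting fluorescence, not activating the receptor alone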;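 also: compound read alongside a low EC10 to EC30 dose of BAM8-22 agonist; peak minus trough fluorescence over baseline measured at the second addition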
RGS4 inh = inhibitors of human RGS4. P49798. HEK293 M3R/RGS4 inducible, Fluo-4 calcium flux; stronger effect = higher value; triggered by carbachol at its EC20. B-score at 10 µM. 310,000 tested, 0.45% active;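 active = B-score, a plate-corrected calcium signal, over three deviations above library mean, with baseline fluorescence within five deviations of library mean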;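 also: RGS4 expression induced by doxycycline in cells with stable M3 receptor; B-score is computed from the integrated fluorescence ratio over baseline after carbachol; higher B-score means a larger calcium signal and so more RGS4 inhibition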
Target sequence (P49798 whole entry, looked up): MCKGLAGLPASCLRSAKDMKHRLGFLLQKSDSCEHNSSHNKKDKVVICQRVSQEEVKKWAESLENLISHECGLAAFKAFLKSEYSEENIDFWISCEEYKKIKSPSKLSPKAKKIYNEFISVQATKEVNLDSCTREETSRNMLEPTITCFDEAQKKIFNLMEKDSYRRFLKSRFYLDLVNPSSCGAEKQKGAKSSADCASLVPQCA
MrgX1 ant reconf = confirmation of human MrgX1 receptor antagonists; shares compounds with MrgX1 antagonist; MrgX1-HEK293, BAM8-22 calcium flux, Fluo-4; stronger effect = lower value; remaining BAM8-22 calcium response % of control (stronger effect = lower value), % at 10 µM; 2,300 tested, 19% active;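 active = remaining agonist calcium response no higher than 100% minus 3 SD of agonist-only control wells, with starting fluorescence near control levels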;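 also: agonist BAM8-22 given at a near maximal EC90 to ECmax level; peak minus minimum fluorescence divided by baseline after agonist addition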
HEK293 Ca flux = MrgX1 antagonist counter-screen hit in parental HEK293 cells | AID 624111 | fluorescence ratio F(max-min)/F0 at 10 µM | 4,000 tested, 2% active | Fluo-4 calcium fluorescence, FDSS | shares compounds with MrgX1 antagonist;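 active = duplicate-averaged calcium fluorescence ratio at least three times the standard deviation of buffer wells, a nonspecific response in parental cells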
HEK293 Ca counter = MrgX1 allosteric activator counter-screen hit in parental HEK293 cells. shares compounds with MrgX1 antagonist. 4,000 tested, 0.4% active. fluorescence ratio F(max-min)/F0 at 10 µM. parental HEK293 calcium flux, Fluo-4 fluorescence ratio; stronger effect = higher value;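 active = calcium fluorescence ratio, averaged over duplicates, at least 3 SD of the buffer-well ratio, meaning a nonspecific response in receptor-free cells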;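 also: untransfected parental HEK293 lacking MrgX1 used as counterscreen for MrgX1 allosteric activators; fluorescence change taken during the second addition on a kinetic imager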
HEK293 Ca cntr2 = activity in parental HEK293 cells lacking MrgX1 receptor; shares compounds with MrgX1 antagonist; Fluo-4 calcium fluorescence (FDSS); stronger effect = higher value; fluorescence ratio F(max-min)/F0 at 10 µM; 4,000 tested, 8.7% active; AID 624115;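 active = calcium fluorescence ratio at least three times the spread of buffer wells, meaning a non-specific response in parental cells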
The depositor's hits bear a star; i = inactive; . = no result given. An excerpt weighted towards active compounds, which were near 3.5% of everything screened.

SMILES	RGS4 pot	MrgX1 antagonist	MrgX1 ag	MrgX1 allo act	RGS4 inh	MrgX1 ant reconf	HEK293 Ca flux	HEK293 Ca counter	HEK293 Ca cntr2
CCCCNC(=O)N1CCOCCOCCN(C(=O)NCCCC)CCOCC1	i	-4.6*	i	i	i	i	i	i	i
CCCCC(=O)Nc1cnc(NC(=O)c2cccs2)cc1C	i	i	i	i	i	.	.	.	.
CN1CCN(C(=O)CSc2nc(-c3cccs3)cc(-c3cccs3)c2C#N)CC1	i	i	i	i	i	.	.	.	.
CCCOC(=O)c1ccc(NC(=O)C(CC)CC)cc1	i	-6.4*	i	i	i	i	i	i	i
O=C(CC1C(=O)NCCN1Cc1cccc(C(F)(F)F)c1)NC1CCOCC1 (stereo not drawn)	i	i	i	i	i	.	.	.	.
CCCN1CCc2c(sc3nc(SC)n(-c4ccccc4)c(=O)c23)C1	i	i	i	i	i	.	.	.	.
COc1ccc2c(Cl)c(C(=O)N/N=C/c3ccc4c(c3)OCO4)sc2c1	i	i	i	i	i	.	.	.	.
CSc1cccc(NS(=O)(=O)c2ccc3c(c2)oc(=O)n3C)c1	i	-6.2*	i	i	i	76%*	i	i	i
COC(=O)c1cc(OC)c(OC)cc1NC(=S)NC(=O)c1ccco1	i	i	i	i	i	.	.	.	.
CC(O)c1nc2ccccc2n1CCCCOc1ccccc1 (stereo not drawn)	i	i	i	i	i	.	.	.	.
Brc1ccc(-c2nc3ncccn3c2NC2CCCCC2)o1	i	-5.3*	i	i	i	i	i	i	i
CCOC(=O)C1=C(C)N=c2s/c(=C/c3ccc(OCC(=O)O)cc3)c(=O)n2C1c1ccc(OC)cc1OC (stereo not drawn)	i	i	i	i	i	.	.	.	.
COc1ccc(OCC(=O)Nc2c3c(nn2-c2ccc(OC)cc2)CS(=O)(=O)C3)cc1	i	i	i	i	i	.	.	.	.
Oc1c(C=Nc2cccnc2)sc2ccccc12	i	-4.9*	i	i	i	i	i	i	i
CCOc1ccc(Nc2nc(N(C)c3ccccc3)nc(N)c2[N+](=O)[O-])cc1	i	i	i	i	i	.	.	.	.
CCOc1ccc(NC(=O)COC(=O)Cc2ccc(S(=O)(=O)N3CCOCC3)s2)cc1	i	i	i	i	i	.	.	.	.
CO[C@H]1O[C@H](CBr)[C@@H](OC(=O)c2ccccc2)[C@H](O)[C@H]1O	i	i	i	i	i	.	.	.	.
FC(F)Oc1ccc(NC(=S)NCc2cccnc2)cc1	i	-6.2*	i	i	i	83%*	i	i	i
CCCCCCCCCCOC(=O)Cn1c(COc2ccccc2C)[n+](C)c2ccccc21	-7.4*	-12*	i	i	i	i	i	i	i
CC(C)OCCCNC(=O)c1cc2c(=O)n(C)c3ccccc3c2n1C	i	i	i	i	i	.	.	.	.
CC1(C)CCCN(Cc2c(O)ccc3c(=O)c(-c4nc5ccccc5s4)c(N)oc23)C1	i	i	i	i	i	.	.	.	.
CC(C)(C)c1ccc(C(=O)N2CCC(C(=O)NCc3ccncc3)CC2)cc1	i	-5.2*	i	i	i	i	i	i	i
O=[N+]([O-])c1c(NCCCO)cc(N2CCCCCC2)c2nonc12	i	i	i	i	i	.	.	.	.
CC(C)(CNC(=O)Cc1ccc(NS(=O)(=O)c2cccc(C(F)(F)F)c2)cc1)N1CCOCC1	i	i	i	i	i	.	.	.	.
CCCCOc1c(Br)cc(CNCCCN2CCOCC2)cc1OC	i	i	i	i	i	.	.	.	.
SMILES	RGS4 pot	MrgX1 antagonist	MrgX1 ag	MrgX1 allo act	RGS4 inh	MrgX1 ant reconf	HEK293 Ca flux	HEK293 Ca counter	HEK293 Ca cntr2
COc1cccc(OC)c1C(=O)NC(=S)NNC(=O)[C@H]1C[C@@H]1c1ccccc1	i	i	i	i	i	.	.	.	.
Clc1nnc(Cl)c2c1ncn2Cc1ccccc1	i	i	i	i	i	.	.	.	.
COc1ccc(NC(=O)CCOc2ccccc2C)cc1S(=O)(=O)N1CCCCC1	i	-5.4*	i	i	i	i	i	i	i
O=C(Nc1ccc2c(c1)OCCO2)c1cc(-c2ccccc2)nc2ccccc12	i	-5*	i	i	i	i	i	i	i
Cc1ccc(C)c(NC(=S)N2CCN(CCO)CC2)c1	i	-4.8*	i	i	i	i	i	i	i
COCCNC(=O)C1CC2Cn3c(nc4cc(Cl)c(Cl)cc43)C2N1C (stereo not drawn)	i	-5.5*	i	i	i	i	i	i	i
NC(=O)c1cc(S(=O)(=O)NCCc2ccc(S(N)(=O)=O)cc2)cs1	i	i	i	i	i	.	.	.	.
COc1ccc(N2CCN(C(=O)Cn3nnc(-c4cccs4)n3)CC2)cc1	i	-5.2*	i	i	i	i	i	i	i
CC(C)Cc1ccc(C(C)C(=O)Nc2ccc(O)cc2)cc1 (stereo not drawn)	i	-8.2*	i	i	i	i	i	i	66*
CCCCN(C(=O)c1ccc(Br)o1)C1CCS(=O)(=O)C1 (stereo not drawn)	i	i	i	i	i	.	.	.	.
COc1ccc(NC(=O)CCS(=O)(=O)c2ccc3c(c2)oc(=O)n3C)cc1	i	i	i	i	i	.	.	.	.
O=C(CSc1ccccn1)Nc1ccc(Br)cn1	i	-5.3*	i	i	i	i	i	i	i
COc1cccc(NC(C)C(=O)Nc2cc([N+](=O)[O-])ccc2Cl)c1 (stereo not drawn)	i	i	i	i	i	.	.	.	.
COc1cc(CN2CCC(Oc3cc(C(=O)NC4CC4)ccc3OC)CC2)cc(OC)c1	i	i	i	i	i	.	.	.	.
O=C(CNC(=S)NC(=O)c1ccc(F)cc1)c1ccccc1	i	-4.7*	i	i	i	i	i	i	i
O=C1CCCC2=C1Sc1ccccc1N2	i	-4.8*	i	i	i	i	i	i	i
COc1ccc(/C=C/C(O)=C2/C(=O)N(C)C3(C)CC2c2ccccc2O3)cc1 (stereo not drawn)	i	i	i	i	i	.	.	.	.

Assay outcomes as filed in PubChem.
